Shown are actives, neighbours in structure and some others; about 2% of the full set was active somewhere.
TRAIL sens C8: viability loss with TRAIL in NB7+C8 cells, primary screen, TRAIL sensitizer project, cell-based, ATPlite luminescence | hit rate 1% among 360,000 | inhibition (viability loss, TRAIL sensitization), % at 10 µM | AID 624354, 2012;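 active = compounds causing at least 50% loss of cell viability in the single-dose screen, relative to plate controls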
PPC-1+TRAIL kill: compounds killing PPC-1 cancer cells with TRAIL present, primary screen, TRAIL potentiator project, ATPLite luminescence, uHTS. PPC-1 cells + TRAIL, ATPLite viability luminescence. cell killing (% activity), % at 4 µM or 5 µM. hit rate 0.41% among 220,000. AID 1443, 2008;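 active = cell killing above 50% in the first pass at 4 µM, then a duplicate retest at 5 µM averaging 50% or more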
HSP90 inh: HSP90 inhibitors, primary screen, cell lysate, luminescence. inhibition, % at 5.6 µM. Rabbit reticulocyte lysate, luciferase refolding luminescence, 3 h. Heat shock protein HSP 90 (rabbit reticulocyte lysate; luciferase refolding). hit rate 0.91% among 290,000;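 active = inhibition above the screen-wide mean plus 3 SD, computed separately per campaign, cut at about 16% in these data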;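 also: inhibitors lower the luminescence because luciferase stays unfolded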
FLuc stim CS: FLuc activators, initial screening, artefact control for FLuc-dependent activation tests, biochemical, ATPlite luminescence. activation factor at 10 µM. AID 1027, 2008. ATPlite luciferase biochemical, 10 min; 0 = ATP-free wells, 1 = DMSO control. 200,000 tested, under 10 active. Luciferin 4-monooxygenase (Photinus pyralis), P08659;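 active = luciferase activation factor, scaled between plate controls, of at least 2 with compound at 10 µM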
Target sequence (P08659 whole entry, looked up): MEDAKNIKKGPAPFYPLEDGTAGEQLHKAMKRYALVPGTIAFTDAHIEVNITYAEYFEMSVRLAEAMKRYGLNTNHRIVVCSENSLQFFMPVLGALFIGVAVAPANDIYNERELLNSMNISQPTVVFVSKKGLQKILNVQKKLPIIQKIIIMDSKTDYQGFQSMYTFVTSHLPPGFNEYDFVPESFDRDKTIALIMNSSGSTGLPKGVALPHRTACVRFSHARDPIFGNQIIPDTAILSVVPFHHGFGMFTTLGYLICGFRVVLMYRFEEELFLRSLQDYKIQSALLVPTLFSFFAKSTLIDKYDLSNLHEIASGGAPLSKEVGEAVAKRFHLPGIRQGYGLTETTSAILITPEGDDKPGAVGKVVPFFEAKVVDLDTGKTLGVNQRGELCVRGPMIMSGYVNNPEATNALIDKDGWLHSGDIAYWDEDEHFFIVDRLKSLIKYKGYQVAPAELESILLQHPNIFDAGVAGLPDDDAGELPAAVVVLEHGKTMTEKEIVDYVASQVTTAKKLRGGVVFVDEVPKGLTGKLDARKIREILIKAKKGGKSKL
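Material: Luciferase/luciferin reagent mix; Doses: test compounds dosed from 2 mM stocks in 100% DMSO; Schedule: 10 min incubation after luciferase reagent addition, room temperature; Measured by: luminescence from luciferase reaction; Read-out: luminescence gain marking luciferase activators.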
FLuc inh counter: firefly luciferase enzyme inhibitors, primary screen, artefact control for luciferase-based inhibitor screens, biochemical, luminescence, ATPLite | Luciferin 4-monooxygenase (Photinus pyralis), P08659 | 10 min | inhibition, % at 10 µM | hit rate 1.5% among 200,000 | AID 1006, 2008;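 active = inhibition above about 50% when tested at 10 µM, limit read from the data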
Numbers stand for hits; i = inactive; nt = no result shown.

SMILES	TRAIL sens C8	PPC-1+TRAIL kill	HSP90 inh	FLuc stim CS	FLuc inh counter
COc1ccc(-c2nc(S(=O)(=O)c3ccccc3)c(N3CCN(C)CC3)o2)cc1	i	nt	nt	nt	nt
CCOc1ccc(N=Cc2c(O)cc(C)oc2=O)cc1	i	i	i	i	53
CCOc1ccc2oc(C(=O)O)c(C)c2c1	i	i	i	nt	nt
CCCC(=O)N1CCc2cc(-c3nc(N)sc3C)ccc21	i	i	i	i	i
CC(C)n1cc(/C=C2/NC(=O)NC2=O)c2ccccc21	i	i	i	i	i
O=C(N/N=C/c1ccc[nH]1)c1ccccc1[N+](=O)[O-]	i	i	i	i	i
c1ccc2c(c1)CCN(c1nc3cc4c(cc3s1)OCO4)C2	i	i	i	i	69
COc1ccc(C2=NN(C(=O)COC(=O)c3ccc(S(C)(=O)=O)c([N+](=O)[O-])c3)C(c3ccco3)C2)cc1 (stereo not drawn)	90	nt	nt	nt	nt
CC(=O)c1ccc(N2CCN(c3ccc4cc(S(=O)(=O)N5CCC(C)CC5)ccc4n3)CC2)cc1	60.1	nt	i	nt	nt
CC(Oc1ccccc1)C(=O)N=C1SC2CS(=O)(=O)CC2N1CCc1ccccc1 (stereo not drawn)	i	nt	i	nt	nt
CC1=C(C(=O)N2CCOCC2)CC(CC(=O)NCCN2CCOCC2)C(=O)N1Cc1ccc(F)cc1 (stereo not drawn)	i	nt	nt	nt	nt
C[C@@H]1Cc2[nH][nH]c(=O)c2[C@H](c2ccc(Cl)cc2)O1	i	nt	nt	nt	nt
COc1ccc(-c2nn(-c3ccccc3)cc2C(=O)O)cc1OC	i	i	i	i	82
Cc1[nH]n(-c2cccc(Cl)c2)c(=O)c1C=NCc1ccco1	i	i	i	i	65
Cc1ccc(S(=O)(=O)c2nnn3c2nc(NC2CCN(Cc4ccccc4)CC2)c2ccccc23)cc1C	88.4	nt	i	nt	nt
O=C(Nc1ccc2c(c1)OCO2)c1ccc(Cl)s1	i	i	i	i	61
Oc1ccc(/C=N/N2CCN(C3c4ccccc4-c4ccccc43)CC2)cc1O	58	i	i	nt	nt
CCOC(=O)c1cn(Cc2cccc(Cl)c2)c2cc(C)nn2c1=O	i	i	i	nt	nt
O=C(O)/C=C/C(=O)Nc1ccc(-c2ccccc2)cc1	i	i	i	i	53
CCC(=O)N1CCc2cc(S(=O)(=O)CCC(=O)N(C)c3ccc(OC)cc3)ccc21	i	nt	i	nt	nt
Clc1nnc(N/N=C/c2ccccc2)c2ccccc12	i	i	i	i	68.9
Cc1csc(NC(=O)CSc2nc3[nH]c(=O)cc(O)c3s2)n1	58	nt	nt	nt	nt
Cc1ccc(C(=O)N/C(=C\c2ccc(-c3ccccc3[N+](=O)[O-])o2)C(=O)NCCCN2CCOCC2)cc1	55.6	nt	i	nt	nt
COC(=O)[C@]1(C)N[C@H](CN(C)C(=O)c2ccc(F)cc2)[C@@H]2C(=O)N(Cc3ccccc3)C(=O)[C@@H]21	i	nt	nt	nt	nt
C/C(=C\C(=O)c1ccccc1)Nc1ccc(O)cc1	i	i	i	i	i
SMILES	TRAIL sens C8	PPC-1+TRAIL kill	HSP90 inh	FLuc stim CS	FLuc inh counter
C(=N\N=C\c1cccs1)/c1cccs1	i	i	i	i	83
O=Cc1[nH]c2ccccc2c1N(C(=O)CCl)c1ccc([N+](=O)[O-])cc1	i	i	i	nt	nt
C=CCNC(=S)N/N=C/c1ccc(C)cc1C	i	i	i	i	63
O=C(O)c1cc(N/N=C/c2ccc(-c3ccccc3)cc2)ccc1Cl	i	nt	29	nt	nt
Cn1c(O)c(N=Nc2ccccc2[N+](=O)[O-])c2ccccc21	i	nt	i	nt	nt
COCCN(C(=O)COC(=O)c1c(NC(C)=O)sc(C)c1C)c1c(N)n(Cc2ccccc2)c(=O)[nH]c1=O	51	nt	nt	nt	nt
Cc1cccc(-c2oc3ccc(-c4ccc5c(c4)OCO5)cc3c2/C=C/c2ccc(N)cc2)c1	i	nt	i	nt	nt
Cc1ccc(OCc2ccc(C(=O)N3CCCC3)o2)c([N+](=O)[O-])c1	i	nt	i	nt	nt
CCOC(=O)C1CCCN(C(=O)c2ccc(F)c(Cl)c2)CC1 (stereo not drawn)	i	nt	nt	nt	nt
COCCCN1CC(=O)N2Cc3[nH]c4ccccc4c3C[C@H]2C1=O	i	nt	i	nt	nt
Cc1nn2c(-c3ccc(F)cc3)ccnc2c1Br	i	nt	i	nt	nt
Cc1occc1C(=O)N=Nc1c(O)n(C)c2ccccc12	i	i	i	i	60
Cn1c(/N=C/c2cccs2)nc2ccccc21	i	i	i	i	74
Cc1cccc(NC(=O)c2cnc3sccn3c2=O)c1C	i	i	i	i	i
COc1ccc(-c2cc(C(=O)NC(Cc3cc4ccccc4[nH]3)C(=O)O)c(C)o2)cc1OC (stereo not drawn)	i	i	i	i	i
COc1cc2[nH]c(-c3ccc(C)cc3)cc(=O)c2cc1OC	i	i	i	i	i
CSc1nnc(NC(=O)c2ccc(S(=O)(=O)N(C)C)cc2)s1	i	i	i	i	60
O=C(Nc1ccccc1)c1cc2ccccc2o1	56	i	i	i	74
CN(C)/C=C(/C(=O)c1ccccc1Cl)S(=O)(=O)c1ccccc1	i	nt	i	nt	nt
COc1ccc2nc(C)cc(N/N=C/c3cccc(OC)c3O)c2c1	51	nt	i	nt	nt
Cc1ccc(Cn2ncc(Cl)c(Cl)c2=O)cc1	91.1	i	i	i	i
CCOC(=O)c1cn(-c2ccc(F)c(F)c2F)c2c(F)c(F)c(F)cc2c1=O	64	i	i	i	i
CCCCc1ccc(NC(=O)c2cnccn2)cc1	55	i	17	i	76
CCN(C(=O)CSC1=Nc2ccccc2C2CC=NN12)C1CCS(=O)(=O)C1 (stereo not drawn)	i	i	i	i	i
O=C(CCS(=O)(=O)c1ccc(Br)cc1)Nc1ccccn1	i	65.5	i	i	i
SMILES	TRAIL sens C8	PPC-1+TRAIL kill	HSP90 inh	FLuc stim CS	FLuc inh counter
Cc1ccc(CS(=O)(=O)c2ncc(Cl)c(C(=O)Nc3nnc(C(C)C)s3)n2)cc1	83	nt	i	nt	nt
Cc1oc2cc(O)ccc2c(=O)c1Oc1ccccc1	i	i	i	i	i
Cc1cccc(C(=O)O/N=C(\N)c2cccc([N+](=O)[O-])c2)c1	i	i	i	i	87.1
CC(C)NC(=O)c1cc(C2CCCCN2S(=O)(=O)c2ccccc2)on1 (stereo not drawn)	i	nt	nt	nt	nt
O=C(COc1ccc(/C=N/NC(=O)c2cc3ccccc3o2)cc1Br)Nc1ccccc1	59	i	i	i	i
Cc1ccc(NC2=C/C(=N/S(=O)(=O)c3cccs3)c3ccccc3C2=O)cc1	95	i	i	i	i
COc1ccc(Cl)cc1-c1cc(C(=O)Nc2ccc(C(C)(C)C)cc2)[nH]n1	i	nt	nt	nt	nt
O=C(NCc1ccc(Cl)cc1)N1CCN(C(=O)c2ccccc2)CC1	i	nt	nt	nt	nt
COc1cc(C=c2c3ccccc3n3c2cc(-c2ccccc2)[n+]3C)cc(OC)c1OC	i	nt	nt	nt	nt
COc1ccc(C2=Nc3ccccc3OC2)cc1	i	i	i	i	51
O=C(/C=C/c1ccccc1)Nc1scc(-c2ccccc2)c1C(=O)O	i	i	i	i	74
CN(Cc1ccccc1NCC(=O)Nc1ccccc1C#N)C1CCCCC1	i	i	i	i	i
N#Cc1cc2c(nc1SCC(N)=O)CCCCC2	i	i	i	i	i

Screening data as filed in PubChem BioAssay.
